# Experimental data of several laboratories.
# Lines come from different studies, so protocols differ.
# Target: Myosin light chain kinase 2, skeletal/cardiac muscle (MYLK2, Homo sapiens, UniProt Q9H1R3)
SMILES,assay,conditions,remaining binding
COc1cc(-c2cn(C3CCc4c(F)cccc4N(CC(F)(F)F)C3=O)nn2)ccc1-n1cnc(C)c1 (stereo not drawn),"cell-free assay, competition with immobilised ligand",1 µM,100%
C[C@@H](c1ccc(-n2cnc3c(N)ncnc32)cc1)N1CCc2nn(C)c(Cc3ccccc3)c2C1=O,"binding, competition with immobilised ligand",0.1 µM,85%
Cc1c(C(=O)O)cc(-c2ccc(C3CCNCC3)cc2)c2ccc(-c3ccc(C(F)(F)F)cc3)cc12,"binding, competition with immobilised ligand",1 µM,100%
Cc1cnn2ncc(-c3ccnc(N(C)C)n3)c2c1,binding,1 µM,100%
Cc1cc(NC(=O)c2cccc(S(F)(F)(F)(F)F)c2)cc(-n2ccn3nc(-c4cccnc4)cc23)c1,"cell-free assay, competition with immobilised ligand",1 µM,100%
O=C(c1ccc(Nc2ncc(Cl)c(-c3cc4ccccc4s3)n2)cc1)N1CCC(N2CCCC2)CC1,"binding, competition with immobilised ligand",1 µM,1.2%
Cc1nc(C2CCN(C(=O)c3ccc(OC(F)(F)F)cc3N)CC2)c2ncc(N3CCN(C)CC3)cc2n1,"cell-free assay, competition with immobilised ligand",1 µM,87%
N[C@H]1CCN(c2nccc(-c3cnn4ncccc34)n2)C1,binding,1 µM,92%
CN(C)CC#Cc1ccc(OCCCc2sc(N3CCc4cccc(C(=O)Nc5nc6ccccc6s5)c4C3)nc2C(=O)O)c(F)c1,"cell-free assay, competition with immobilised ligand",1 µM,100%
O=C(c1ccc(Nc2nccc(-c3cc4ccccc4s3)n2)cc1)N1CCC(N2CCCC2)CC1,"binding, competition with immobilised ligand",1 µM,0.8%
c1cncc(-c2cccc(Nc3nccc(NC4CCCCC4)n3)c2)c1,"binding, competition with immobilised ligand",10 µM,70%
COc1ncc2cc3ccccc3nc2c1C#N,"binding, competition with immobilised ligand",5 µM,84%
O=C(NCC1CCOCC1)c1n[nH]cc1NC(=O)c1c(F)cccc1F,"binding, competition with immobilised ligand",1 µM,100%
CN(C)c1nccc(-c2cnn3ncccc23)n1,binding,1 µM,100%
CNCc1ccccc1-c1csc([C@H](C)Nc2nc(C)nc3cc(OC)c(OC)cc23)c1,"cell-free assay, competition with immobilised ligand",1 µM,100%
C[C@@H]1CCN(c2nccc(-c3cnn4ncccc34)n2)C1,binding,1 µM,86%
CNC(=O)[C@@H]1CC[C@@H](n2c(-c3ccc4cnccc4c3)nc3ccc(C(=O)NCc4cccc(C(N)=O)c4)cc32)C1,"binding, competition with immobilised ligand",1 µM,100%
CN(C)c1ncc(F)c(-c2cnn3ncccc23)n1,binding,1 µM,100%
O=C(NCCCN1CCOCC1)c1ccc(Nc2ncc(Cl)c(-c3ccc(Cl)s3)n2)cc1,"binding, competition with immobilised ligand",1 µM,12%
CC1CCCN1c1nccc(-c2cnn3ncccc23)n1 (stereo not drawn),binding,1 µM,100%
Nc1ncc2c(n1)-c1c([nH]c3ccc(C#CC4CC4)cc13)CCCC2,"binding, competition with immobilised ligand",1 µM,100%
